Hits are enriched below; roughly 2.3% of the tested compounds scored in any of these assays.
ASAP1 inh: inhibitors of human ASAP1 ArfGAP activity, primary screen, biochemical, fluorescence polarization | ASAP1-stimulated ARF1 GTP hydrolysis, GDP FP detection | 360,000 tested, 0.19% active | inhibition, % at 16.5 µM | Arf-GAP with SH3 domain, ANK repeat and PH domain-containing protein 1 (Homo sapiens), …; in the data active = inhibition above about 25%;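 note: 0% = vehicle with enzyme and substrate and 100% = no enzyme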
Target sequence (Q9ULH1 325-724 limits assumed): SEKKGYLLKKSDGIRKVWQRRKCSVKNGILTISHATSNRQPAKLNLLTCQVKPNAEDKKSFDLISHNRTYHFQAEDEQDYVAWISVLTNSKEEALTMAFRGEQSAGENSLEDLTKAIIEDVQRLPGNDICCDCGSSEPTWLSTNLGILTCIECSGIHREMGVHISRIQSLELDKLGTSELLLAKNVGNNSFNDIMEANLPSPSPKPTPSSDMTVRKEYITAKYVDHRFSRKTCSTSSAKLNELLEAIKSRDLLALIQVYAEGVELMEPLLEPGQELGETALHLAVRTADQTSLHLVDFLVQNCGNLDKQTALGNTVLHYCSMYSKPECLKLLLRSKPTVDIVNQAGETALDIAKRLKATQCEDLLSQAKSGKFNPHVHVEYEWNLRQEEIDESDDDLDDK
sPLA2-III inh: human group III sPLA2 inhibitors, primary screen, biochemical, QFRET, BODIPY PC-A2 liposome substrate; AID 743126, 2013; inhibition, % at 12.2 µM; QFRET BODIPY PC-A2 liposome hydrolysis, fluorescence; Group 3 secretory phospholipase A2 (Homo sapiens), Q9NZ20; 370,000 tested, 0.56% active;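 active = inhibition above mean plus 3 SD of compounds lying within the high and low control bounds, cut at about 19% in these data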;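 note: 0% = median of test compound wells and 100% = no enzyme DMSO wells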
SKKanGAS inh: S. pyogenes SKKanGAS growth inhibitors in kanamycin, primary screen, streptokinase expression inhibitor project, SKKanGAS strain, BacTiter-Glo luminescence; AID 1662, 2009; 300,000 tested, 1.3% active; inhibition, % at 7.5 µM; 6 h;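 active = mean replicate score, as percent of positive control median, at least 50; inconclusive = mean below 50 but one replicate at or above 50; inactive = mean and every replicate below 50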;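 note: strain carries kanamycin resistance gene driven by streptokinase promoter and grows in 40 µg/ml kanamycin; loss of luminescence reflects streptokinase promoter inhibition or plain growth inhibition; 0% = median of DMSO wells and 100% = positive control at its reference dose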
ARFGAP1 inhibitor: inhibitors of rat ARFGAP1 GAP activity, primary screen, biochemical, fluorescence polarization, GDP tracer | Arfgap1-stimulated ARF1 GTP hydrolysis, GDP FP detection | inhibition, % at 16.5 µM | 360,000 tested, 0.26% active | ADP-ribosylation factor GTPase-activating protein 1 (Rattus norvegicus), Q62848 | AID 651572, 2012;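 active = inhibition above a per-plate limit, mean inhibition of low control wells plus 3 SD, cut at about 25% in these data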;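 note: 0% = DMSO wells with enzyme and 100% = wells lacking Arfgap1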
Target sequence (Q62848 1-136 limits assumed): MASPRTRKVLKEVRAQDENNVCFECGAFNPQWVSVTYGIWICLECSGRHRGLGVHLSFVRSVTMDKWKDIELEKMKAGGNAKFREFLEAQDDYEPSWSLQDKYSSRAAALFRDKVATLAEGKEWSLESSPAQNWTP
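system = rat Arfgap1 catalytic domain, aa 1-136 | technique = FP, GDP Alexa 633 tracer displaced from anti-GDP antibody, 620/688 nm | compound = one concentration, 16.5 µM, DMSO 1.26% | medium = HEPES-based buffer, pH 7.5 | timing = compound-enzyme preincubation 20 min, reaction 120 min, detection 60 min, 25 °C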
Calb FLC: C. albicans growth inhibition with fluconazole, primary screen, CaCi-2 strain, Alamar Blue fluorescence. C. albicans CaCi-2 + fluconazole, 48 h. growth inhibition, % (test concentration not listed). 300,000 tested, 0.57% active;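 active = growth inhibition above about 58% in most replicates, limit read from the data, passing the limit was not always enough; inconclusive = exactly half the replicates above a set limit; inactive = most replicates below a set limit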;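 note: all wells also contain fluconazole at 8 µg/ml as a sub-toxic cotreatment; 0% = median of DMSO wells and 100% = median of geldanamycin control wells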
ASAP1 GAP conf: ASAP1 GAP activity inhibitors, confirmation, biochemical, fluorescence polarization, human, triplicate | inhibition, % at 16.5 µM | shares compounds with ASAP1 inh | 620 tested, 37% active | ASAP1-stimulated Arf1 GTPase, GDP fluorescence polarization | AID 624431, 2012;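 active = mean inhibition over triplicates exceeds the hit threshold derived for the earlier primary screening run, cut at about 25% in these data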
ARFGAP1 inh conf: ARFGAP1 inhibitor hit confirmation, biochemical, fluorescence polarization, triplicate; 890 tested, 30% active; ARFGAP1-stimulated ARF1 GTP hydrolysis, GDP tracer FP; inhibition, % at 16.5 µM; shares compounds with ARFGAP1 inhibitor;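 active = average inhibition over triplicates above the hit cutoff set in the earlier primary screen, cut at about 25% in these data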;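 note: 0% = Arfgap1 plus ARF1-GTP with DMSO and 100% = wells lacking Arfgap1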
An asterisk follows results filed as active; u = inconclusive; x = no result given.

SMILES | ASAP1 inh | sPLA2-III inh | SKKanGAS inh | ARFGAP1 inhibitor | Calb FLC | others
CCCCCCC(=O)N/N=C/c1c(O)n(CCc2ccccc2)c(=O)[nH]c1=O | 5.7 | -0.8 | 86.0* | 9.1 | -26.9
CC1=C(C(=O)O)N2C(=O)C(NC(=O)Cc3ccccc3)C2SC1 (stereo unspecified) | 2.9 | 1.1 | 94.5* | -9.5 | 1.5
CC(C)(C)OC(=O)NCCCCC(N)[P+](=O)O (stereo unspecified) | x | -3.2 | x | x | x
Oc1ccc(-[n+]2c(-c3ccccc3)cc(-c3ccccc3)cc2-c2ccccc2)cc1 | 9.4 | 12.3 | 2.7 | 2.4 | 102.6*
O=C([O-])c1ccc(-[n+]2c(-c3ccccc3)cc(-c3ccccc3)cc2-c2ccccc2)cc1 | 7.5 | 5.9 | -1.0 | 2.4 | -22.2
COCCCn1c(N)c(C(=O)NCCC(C)C)c2nc3ccccc3nc21 | 26.5* | -7.9 | 13.6 | 23.3 | 9.7 | ASAP1 GAP conf=8.8
CCN1C(=O)C(=C/C=C/c2ccco2)C(=O)N(CC)C1=S | 28.1* | -6.1 | x | -1.9 | x | ASAP1 GAP conf=22.5
CN(C)c1ccc([N+](=O)[O-])c([N+](=O)[O-])c1 | 13.2 | 2.5 | x | 4.1 | x
CCOC(=O)CNC(=O)N1Cc2cc(Br)ccc2-n2nncc2C1 | -8.3 | 2.7 | x | -10.5 | x
NC(Cc1ccccc1)[P+](=O)O (stereo unspecified) | x | 9.2 | x | x | x
COc1ccc(-n2c(/C=C/c3ccc(O)cc3)nc3ccccc3c2=O)cc1 | 3.8 | -31.8 | 18.0 | 10.6 | 10.0
O=C1C2CCCN2C(c2ccc(Cl)cc2)N1c1ccccn1 (stereo unspecified) | 12.2 | 6.0 | -1.2 | 5.1 | 11.1
N#CC1c2ccccc2-n2nncc2CN1C(=O)c1cccnc1 (stereo unspecified) | x | 5.5 | x | x | x
Nc1c(C(=O)NCc2ccco2)c2nc3ccccc3nc2n1Cc1ccccc1 | 1.1 | -17.1 | 24.5 | 3.8 | 54.6
Oc1c(Br)cc(Br)cc1Oc1ccc(Br)cc1Br | x | x | 106.9* | x | 87.4*
COc1ccc(-n2c(/C=C/c3ccc(O)c(OC)c3)nc3ccccc3c2=O)cc1 | 5.1 | -25.6 | 91.2* | 9.3 | 7.9
N=c1c2c(-c3ccccc3)c(-c3ccccc3)n(Cc3ccccc3)c2ncn1C1CCC(O)CC1 (stereo unspecified) | x | 1.7 | x | x | x
Nc1c(C(=O)NCc2ccco2)c2nc3ccccc3nc2n1Cc1ccc(F)cc1 | 32.4* | -6.3 | 12.0 | -0.1 | 8.5 | ASAP1 GAP conf=14.2
CCn1c(NN=O)nc2ccccc21 | -18.3 | 2.5 | 26.8 | 1.0 | 80.4*
O=C(N/N=C/c1c(O)n(Cc2ccc(F)cc2)c(=O)[nH]c1=O)c1ccccc1O | 5.0 | 6.8 | 97.2* | 7.9 | -3.2
CC(C)N1C(=O)/C(=C/C=C/c2ccco2)C(=O)N(Cc2ccco2)C1=O | 14.3 | 4.2 | 8.2 | 14.5 | -2.3
Cc1sc2ncnc(N3CCC(C(=O)Nc4ccc(C#N)c(Cl)c4)CC3)c2c1C | 4.8 | -1.6 | 57.2* | 6.2 | -5.3
CCC12CCN(CC3(O)CC3)C(Cc3ccc(O)cc31)C2(C)C (stereo unspecified) | 0.3 | -4.3 | x | -1.9 | x
Cc1cc(N2CCNC[C@@H]2C)ccc1N1CC[C@@H](O)C1 | -2.3 | 3.8 | x | 2.6 | x
Cc1ccc(C(=O)NCCN2CCC3(CC2)C(=O)NCN3c2ccccc2)cc1 | 8.1 | 0.6 | x | 1.9 | x
SMILES | ASAP1 inh | sPLA2-III inh | SKKanGAS inh | ARFGAP1 inhibitor | Calb FLC | others
O=C1C2CCCN2C(c2ccccc2)N1c1ccccn1 (stereo unspecified) | -2.7 | 4.0 | 1.8 | -1.0 | 62.6*
CCC(C)C1NC(=O)C(NC(=O)C(CC(C)C)N(C)C(=O)C2CCCN2C(=O)C(C)O)C(C)OC(=O)C(Cc2ccc(OC)cc2)N(C)C(=O)C2CCCN2C(=O)C(CC(C)C)NC(=O)[C@H](C)C(=O)[C@H](C(C)C)OC(=O)CC1O (stereo partly specified) | 27.0* | -20.2 | x | 4.9 | x | ASAP1 GAP conf=3.1
COc1ccc2c3c([nH]c2c1)[C@H](C=C(C)C)N1C(=O)[C@@H]2CCCN2C(=O)[C@@H]1C3 | x | -21.8 | x | x | x
O=C(NCCN1CCC2(CC1)C(=O)NCN2c1ccccc1)c1ccccc1C(F)(F)F | 6.2 | 4.2 | x | -3.2 | x
CCN1/C(=C\C=C\C2=[N+](CC)c3ccccc3C2(C)C)C(C)(C)c2ccccc21 | x | x | 58.4* | x | -5.9
CC(=O)N1c2ccccc2C(c2ccccc2)=NCC1C(=O)NCc1ccccc1 (stereo unspecified) | x | 0.7 | x | x | x
CN(C)c1ccc([P+](=O)c2ccc(N(C)C)cc2)cc1 | -3.9 | 0.8 | 4.6 | 7.9 | 61.6*
CCOCCCn1c(N)c(C(=O)Nc2sc3c(c2C(=O)OC)CCCC3)c2nc3ccccc3nc21 | 33.5* | -26.0 | 19.8 | 25.3* | 4.1 | ASAP1 GAP conf=14.1;ARFGAP1 inh conf=3.8
O=[N+]([O-])c1ccc(-[n+]2c(-c3ccccc3)cc(-c3ccccc3)cc2-c2ccccc2)cc1 | 7.5 | -2.0 | -4.8 | 16.6 | -1.5
CCn1cc(C(=O)c2ccccc2)c2ccccc21 | 0.1 | 2.4 | 1.5 | 1.6 | 97.5*
O=C(N/N=C/c1c(O)n(CCc2ccc(F)cc2)c(=O)[nH]c1=O)c1ccccc1 | -6.2 | -0.7 | 44.2 | 12.6 | -15.5
Brc1ccc(Oc2ccc(Br)cc2Br)c(Br)c1 | -3.5 | 0.7 | x | 10.2 | x
O=C(N/N=C/c1c(O)n(CCc2ccccc2)c(=O)[nH]c1=O)c1ccccc1O | 3.5 | 2.6 | 103.4* | -2.0 | u
COc1ccc(-[n+]2c(-c3ccccc3)cc(-c3ccccc3)cc2-c2ccccc2)cc1 | 1.6 | 5.8 | -3.7 | 14.1 | 108.4*
N#CC1c2ccccc2-n2nncc2CN1C(=O)c1ccc([N+](=O)[O-])o1 (stereo unspecified) | x | 1.4 | x | x | x
O=C(N/N=C/c1c(O)n(Cc2ccccc2)c(=O)[nH]c1=O)c1ccccc1O | -15.4 | -11.9 | 83.7* | -18.9 | u
COc1cccc(NP(=O)(Oc2ccc(Cl)cc2)Oc2ccc(Cl)cc2)c1 | 6.8 | -12.7 | 56.1* | -5.2 | 20.2
CC(C)NC1(c2ccccc2)CCCCC1 | -0.3 | 0.0 | x | -0.2 | x
O=P(Nc1ccccc1)(Nc1ccccc1)Oc1ccc(Cl)cc1 | x | x | 10.1 | x | 1.3

Source: PubChem (several laboratories)
